{"source": "ChEMBL document CHEMBL4425169", "about": "(ACS Med Chem Lett, 2016)", "key": {"[1]": {"test": "Drug metabolism in bile duct cannulated rat assessed as lactone hydrolysis", "assay_type": "ADME"}, "[2]": {"tested_on": "Rattus norvegicus", "test": "Kaliuretic activity in Sprague-Dawley rat at 3 mg/kg via oral gavage administered 30 mins prior to void induction by loading saline measured upto 4 hrs relative to vehicle treated control", "assay_type": "functional", "method_in_brief": "(§1)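 Acute rat diuresis model in male-unspecified Sprague-Dawley rats, single oral dose, urine collected over 4 h. Urine volume, sodium excretion and potassium excretion expressed as fold increase over vehicle-treated controls; n = 5 per group; significance tested against vehicle.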"}, "[3]": {"test": "Cardiotoxicity in vagotomized cardiovascular dog model assessed as effect on mean arterial pressure at plasma concentration <= 11.6 uM at 1 to 7 mg/kg, iv administered during three sequential 30 min periods", "assay_type": "toxicity, organism-based, Canis lupus familiaris", "settings": "in vivo, 0.5 h", "method_in_brief": "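Anesthetized, vagotomized dogs received IV infusions over sequential periods at 1, 2 and 7 mg/kg (10 mg/kg cumulative). Heart rate, mean arterial pressure and ECG intervals (PR, QRS, QT/QTc) were recorded predose and during each infusion period. Plasma concentrations were measured.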"}, "[4]": {"tested_on": "Rattus norvegicus", "test": "Kaliuretic activity in Sprague-Dawley rat at 0.3 mg/kg via oral gavage administered 30 mins prior to void induction by loading saline measured upto 4 hrs relative to vehicle treated control", "assay_type": "functional", "method_in_brief": "as §1"}, "[5]": {"test": "Drug metabolism in rat hepatocytes assessed as oxidation at 1 uM measured at 120 mins", "assay_type": "ADME, cell-based, Hepatocyte", "settings": "2 h"}, "[6]": {"test": "Drug metabolism in monkey hepatocytes assessed as oxidation at 1 uM measured at 120 mins", "assay_type": "ADME, cell-based, Macaca mulatta, Hepatocyte", "settings": "rhesus monkey, 2 h"}, "[7]": {"tested_on": "Rattus norvegicus", "test": "Antihypertensive activity in spontaneously hypertensive rat assessed as reduction in systolic blood pressure administered via oral gavage once daily for 4 days measured on day 4 by telemetry", "assay_type": "functional, organism-based"}, "[8]": {"tested_on": "Rattus norvegicus", "test": "Diuretic activity in Sprague-Dawley rat at 0.3 mg/kg via oral gavage administered 30 mins prior to void induction by loading saline measured upto 4 hrs relative to vehicle treated control", "assay_type": "functional", "method_in_brief": "as §1"}, "[9]": {"molecular_target": "Cytochrome P450 2D6 (Homo sapiens, UniProt P10635)", "sequence (P10635 whole entry)": "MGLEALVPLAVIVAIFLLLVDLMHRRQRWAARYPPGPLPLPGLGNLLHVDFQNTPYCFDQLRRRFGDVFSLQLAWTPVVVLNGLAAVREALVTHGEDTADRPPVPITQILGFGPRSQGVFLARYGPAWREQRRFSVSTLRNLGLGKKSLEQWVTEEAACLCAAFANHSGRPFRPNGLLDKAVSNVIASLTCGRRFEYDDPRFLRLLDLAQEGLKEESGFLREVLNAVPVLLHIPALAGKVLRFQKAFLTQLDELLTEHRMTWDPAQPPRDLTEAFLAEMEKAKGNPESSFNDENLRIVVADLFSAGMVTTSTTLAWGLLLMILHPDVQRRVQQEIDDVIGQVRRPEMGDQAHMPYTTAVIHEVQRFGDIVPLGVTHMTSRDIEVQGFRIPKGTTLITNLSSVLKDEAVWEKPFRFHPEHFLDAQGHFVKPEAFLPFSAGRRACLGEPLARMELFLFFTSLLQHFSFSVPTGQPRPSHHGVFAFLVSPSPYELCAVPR", "test": "Reversible inhibition of human CYP2D6", "assay_type": "ADME"}, "[10]": {"molecular_target": "T1, Cytochrome P450 3A4 (Homo sapiens, UniProt P08684)", "T1 sequence (P08684 whole entry)": "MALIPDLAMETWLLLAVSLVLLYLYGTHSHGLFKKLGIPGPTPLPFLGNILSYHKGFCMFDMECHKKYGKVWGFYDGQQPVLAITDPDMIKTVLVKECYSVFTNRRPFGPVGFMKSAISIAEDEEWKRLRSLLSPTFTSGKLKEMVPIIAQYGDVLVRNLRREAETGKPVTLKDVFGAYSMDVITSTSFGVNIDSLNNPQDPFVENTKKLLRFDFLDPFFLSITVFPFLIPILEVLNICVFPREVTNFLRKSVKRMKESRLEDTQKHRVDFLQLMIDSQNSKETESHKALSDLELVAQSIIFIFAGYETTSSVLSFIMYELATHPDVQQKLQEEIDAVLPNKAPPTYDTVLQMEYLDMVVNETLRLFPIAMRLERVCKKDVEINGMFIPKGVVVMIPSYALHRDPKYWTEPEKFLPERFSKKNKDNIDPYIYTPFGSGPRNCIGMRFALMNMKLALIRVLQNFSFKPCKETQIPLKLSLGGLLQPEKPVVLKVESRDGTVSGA", "test": "Reversible inhibition of human CYP3A4", "assay_type": "ADME"}, "[11]": {"tested_on": "Rattus norvegicus", "test": "Kaliuretic activity in Sprague-Dawley rat at 10 mg/kg via oral gavage administered 30 mins prior to void induction by loading saline measured upto 4 hrs relative to vehicle treated control", "assay_type": "functional", "method_in_brief": "as §1"}, "[12]": {"test": "Volume of distribution at steady state in rhesus monkey at 1 mg/kg, iv or 2 mg/kg, po", "assay_type": "ADME, organism-based, Macaca mulatta", "settings": "in vivo, read-out: Vdss"}, "[13]": {"molecular_target": "T2, Inward rectifier potassium channel 13 (Homo sapiens) (UniProt O60928)", "T2 sequence (whole entry)": "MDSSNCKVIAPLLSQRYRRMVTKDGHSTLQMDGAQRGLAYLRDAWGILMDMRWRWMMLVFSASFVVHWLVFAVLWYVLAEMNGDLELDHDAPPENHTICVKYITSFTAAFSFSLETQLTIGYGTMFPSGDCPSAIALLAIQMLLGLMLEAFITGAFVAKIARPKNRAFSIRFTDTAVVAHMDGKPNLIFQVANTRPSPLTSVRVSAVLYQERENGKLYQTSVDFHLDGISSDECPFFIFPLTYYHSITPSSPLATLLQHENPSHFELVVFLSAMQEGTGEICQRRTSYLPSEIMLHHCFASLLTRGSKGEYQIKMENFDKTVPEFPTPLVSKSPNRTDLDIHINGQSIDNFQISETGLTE", "test": "Inhibition of Kir7.1 (unknown origin) upto 30 uM"}, "[14]": {"tested_on": "Rattus norvegicus", "test": "Natriuretic activity in Sprague-Dawley rat at 0.3 mg/kg via oral gavage administered 30 mins prior to void induction by loading saline measured upto 4 hrs relative to vehicle treated control", "assay_type": "functional", "method_in_brief": "as §1"}, "[15]": {"test": "Half life in rat at 1 mg/kg, iv or 2 mg/kg, po", "assay_type": "ADME, organism-based", "settings": "in vivo", "method_in_brief": "(§2)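 Rats dosed once at 1 mg/kg IV and, separately, 2 mg/kg PO, with n = 3. Derived parameters were plasma clearance, Vdss, dose-normalized oral AUC (μM·h·kg/mg), half-life, and oral bioavailability (F%).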"}, "[16]": {"test": "Drug metabolism in human hepatocytes assessed as lactone hydrolysis at 1 uM measured at 120 mins", "assay_type": "ADME, cell-based, Hepatocyte", "settings": "read-out: Drug metabolism"}, "[17]": {"test": "Oral bioavailability in rhesus monkey at 2 mg/kg", "assay_type": "ADME, organism-based, Macaca mulatta", "settings": "in vivo"}, "[18]": {"test": "Drug metabolism in human hepatocytes assessed as oxidation at 1 uM measured at 120 mins", "assay_type": "ADME, cell-based, Hepatocyte", "settings": "read-out: Drug metabolism"}, "[19]": {"test": "Drug metabolism in dog hepatocytes assessed as oxidation at 1 uM measured at 120 mins", "assay_type": "ADME, cell-based, Canis lupus familiaris, Hepatocyte", "settings": "read-out: Drug metabolism"}, "[20]": {"test": "Half life in dog at 1 mg/kg, iv or 2 mg/kg, po", "assay_type": "ADME, organism-based, Canis lupus familiaris", "settings": "in vivo"}, "[21]": {"test": "Clearance in rat at 1 mg/kg, iv or 2 mg/kg, po", "assay_type": "ADME, organism-based", "settings": "in vivo", "method_in_brief": "as §2"}, "[22]": {"molecular_target": "T3, ATP-sensitive inward rectifier potassium channel 10 (Homo sapiens) (UniProt P78508)", "T3 sequence (whole entry)": "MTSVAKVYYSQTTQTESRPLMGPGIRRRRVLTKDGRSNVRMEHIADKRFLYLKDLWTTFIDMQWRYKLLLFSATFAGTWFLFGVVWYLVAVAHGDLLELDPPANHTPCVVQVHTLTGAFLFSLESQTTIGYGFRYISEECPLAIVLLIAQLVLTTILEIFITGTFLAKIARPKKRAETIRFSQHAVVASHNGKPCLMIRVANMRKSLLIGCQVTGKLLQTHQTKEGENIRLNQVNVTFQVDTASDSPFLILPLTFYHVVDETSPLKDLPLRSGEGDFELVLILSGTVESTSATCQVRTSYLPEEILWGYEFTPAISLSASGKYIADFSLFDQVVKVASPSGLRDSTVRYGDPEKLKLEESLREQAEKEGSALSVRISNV", "test": "Inhibition of Kir4.1 (unknown origin) upto 30 uM"}, "[23]": {"molecular_target": "Acetylcholinesterase (Homo sapiens, UniProt P22303)", "sequence (P22303 whole entry)": "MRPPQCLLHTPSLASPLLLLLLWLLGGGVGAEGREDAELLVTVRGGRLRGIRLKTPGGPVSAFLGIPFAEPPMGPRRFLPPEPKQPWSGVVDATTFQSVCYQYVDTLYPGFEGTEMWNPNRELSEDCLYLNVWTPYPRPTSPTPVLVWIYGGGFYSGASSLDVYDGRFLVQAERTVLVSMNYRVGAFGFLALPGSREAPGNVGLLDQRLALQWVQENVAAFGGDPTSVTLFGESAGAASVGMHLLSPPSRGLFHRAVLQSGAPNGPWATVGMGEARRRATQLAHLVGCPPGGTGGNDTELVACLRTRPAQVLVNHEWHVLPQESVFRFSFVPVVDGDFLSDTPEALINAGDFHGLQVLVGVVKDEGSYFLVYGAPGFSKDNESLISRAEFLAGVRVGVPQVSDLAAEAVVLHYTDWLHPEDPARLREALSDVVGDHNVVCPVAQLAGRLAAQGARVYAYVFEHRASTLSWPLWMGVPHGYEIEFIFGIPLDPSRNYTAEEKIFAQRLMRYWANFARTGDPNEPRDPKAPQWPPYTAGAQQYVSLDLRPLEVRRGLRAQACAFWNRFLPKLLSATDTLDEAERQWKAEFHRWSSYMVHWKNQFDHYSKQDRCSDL", "test": "Inhibition of ACES (unknown origin)"}, "[24]": {"tested_on": "Rattus norvegicus", "test": "Diuretic activity in Sprague-Dawley rat at 3 mg/kg via oral gavage administered 30 mins prior to void induction by loading saline measured upto 4 hrs relative to vehicle treated control", "assay_type": "functional", "method_in_brief": "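Acute 4 h study in Sprague-Dawley rats after oral dosing, n = 5 per group. Urine volume and sodium and potassium excretion were expressed as fold increase over vehicle-treated animals. Significance was tested versus vehicle (p < 0.05 or p < 0.01).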"}, "[25]": {"test": "Drug excretion in bile duct cannulated rat urine", "assay_type": "ADME", "settings": "in vivo"}, "[26]": {"test": "Oral bioavailability in rat at 2 mg/kg", "assay_type": "ADME, organism-based", "settings": "in vivo", "method_in_brief": "as §2"}, "[27]": {"test": "Drug metabolism in rat hepatocytes assessed as lactone hydrolysis at 1 uM measured at 120 mins", "assay_type": "ADME, cell-based, Hepatocyte", "settings": "read-out: Drug metabolism"}, "[28]": {"test": "Clearance in rhesus monkey at 1 mg/kg, iv or 2 mg/kg, po", "assay_type": "ADME, organism-based, Macaca mulatta", "settings": "in vivo"}, "[29]": {"tested_on": "Rattus norvegicus", "test": "Kaliuretic activity in Sprague-Dawley rat at 1 mg/kg via oral gavage administered 30 mins prior to void induction by loading saline measured upto 4 hrs relative to vehicle treated control", "assay_type": "functional", "method_in_brief": "as §1"}, "[30]": {"molecular_target": "Voltage-gated inwardly rectifying potassium channel KCNH2 (Homo sapiens, UniProt Q12809)", "sequence (Q12809 whole entry)": "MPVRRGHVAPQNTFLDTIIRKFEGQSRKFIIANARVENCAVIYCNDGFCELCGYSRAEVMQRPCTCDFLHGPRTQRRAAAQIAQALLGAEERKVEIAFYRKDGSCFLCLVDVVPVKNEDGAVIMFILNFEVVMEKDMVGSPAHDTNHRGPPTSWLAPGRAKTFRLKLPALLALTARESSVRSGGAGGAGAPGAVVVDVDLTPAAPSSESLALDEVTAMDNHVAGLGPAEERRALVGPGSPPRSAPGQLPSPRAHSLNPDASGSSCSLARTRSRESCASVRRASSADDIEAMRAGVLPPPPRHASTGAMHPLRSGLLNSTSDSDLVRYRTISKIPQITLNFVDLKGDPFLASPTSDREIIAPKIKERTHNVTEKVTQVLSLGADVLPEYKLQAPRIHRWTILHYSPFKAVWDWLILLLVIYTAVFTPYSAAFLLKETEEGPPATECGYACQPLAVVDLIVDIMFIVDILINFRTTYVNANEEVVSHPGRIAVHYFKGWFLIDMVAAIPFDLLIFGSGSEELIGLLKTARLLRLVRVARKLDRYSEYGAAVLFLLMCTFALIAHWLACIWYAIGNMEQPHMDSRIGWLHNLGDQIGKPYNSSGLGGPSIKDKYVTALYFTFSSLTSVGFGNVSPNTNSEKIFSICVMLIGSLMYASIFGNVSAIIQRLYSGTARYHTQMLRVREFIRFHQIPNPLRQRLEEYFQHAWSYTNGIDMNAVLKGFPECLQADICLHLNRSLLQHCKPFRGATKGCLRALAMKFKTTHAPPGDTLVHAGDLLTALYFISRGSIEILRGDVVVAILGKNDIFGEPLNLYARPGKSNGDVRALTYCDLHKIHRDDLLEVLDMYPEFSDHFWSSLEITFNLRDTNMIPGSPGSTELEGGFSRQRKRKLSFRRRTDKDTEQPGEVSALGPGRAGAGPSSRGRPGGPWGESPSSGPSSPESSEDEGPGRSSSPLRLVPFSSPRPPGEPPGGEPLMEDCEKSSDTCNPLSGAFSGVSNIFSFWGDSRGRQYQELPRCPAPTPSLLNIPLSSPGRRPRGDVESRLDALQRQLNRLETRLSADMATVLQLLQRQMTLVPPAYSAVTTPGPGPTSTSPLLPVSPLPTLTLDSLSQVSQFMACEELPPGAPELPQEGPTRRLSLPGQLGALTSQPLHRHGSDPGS", "test": "Displacement of [35S]MK-499 from human ERG"}, "[31]": {"molecular_target": "Voltage-dependent L-type calcium channel subunit alpha-1C (Homo sapiens, UniProt Q13936)", "sequence (Q13936 whole entry)": "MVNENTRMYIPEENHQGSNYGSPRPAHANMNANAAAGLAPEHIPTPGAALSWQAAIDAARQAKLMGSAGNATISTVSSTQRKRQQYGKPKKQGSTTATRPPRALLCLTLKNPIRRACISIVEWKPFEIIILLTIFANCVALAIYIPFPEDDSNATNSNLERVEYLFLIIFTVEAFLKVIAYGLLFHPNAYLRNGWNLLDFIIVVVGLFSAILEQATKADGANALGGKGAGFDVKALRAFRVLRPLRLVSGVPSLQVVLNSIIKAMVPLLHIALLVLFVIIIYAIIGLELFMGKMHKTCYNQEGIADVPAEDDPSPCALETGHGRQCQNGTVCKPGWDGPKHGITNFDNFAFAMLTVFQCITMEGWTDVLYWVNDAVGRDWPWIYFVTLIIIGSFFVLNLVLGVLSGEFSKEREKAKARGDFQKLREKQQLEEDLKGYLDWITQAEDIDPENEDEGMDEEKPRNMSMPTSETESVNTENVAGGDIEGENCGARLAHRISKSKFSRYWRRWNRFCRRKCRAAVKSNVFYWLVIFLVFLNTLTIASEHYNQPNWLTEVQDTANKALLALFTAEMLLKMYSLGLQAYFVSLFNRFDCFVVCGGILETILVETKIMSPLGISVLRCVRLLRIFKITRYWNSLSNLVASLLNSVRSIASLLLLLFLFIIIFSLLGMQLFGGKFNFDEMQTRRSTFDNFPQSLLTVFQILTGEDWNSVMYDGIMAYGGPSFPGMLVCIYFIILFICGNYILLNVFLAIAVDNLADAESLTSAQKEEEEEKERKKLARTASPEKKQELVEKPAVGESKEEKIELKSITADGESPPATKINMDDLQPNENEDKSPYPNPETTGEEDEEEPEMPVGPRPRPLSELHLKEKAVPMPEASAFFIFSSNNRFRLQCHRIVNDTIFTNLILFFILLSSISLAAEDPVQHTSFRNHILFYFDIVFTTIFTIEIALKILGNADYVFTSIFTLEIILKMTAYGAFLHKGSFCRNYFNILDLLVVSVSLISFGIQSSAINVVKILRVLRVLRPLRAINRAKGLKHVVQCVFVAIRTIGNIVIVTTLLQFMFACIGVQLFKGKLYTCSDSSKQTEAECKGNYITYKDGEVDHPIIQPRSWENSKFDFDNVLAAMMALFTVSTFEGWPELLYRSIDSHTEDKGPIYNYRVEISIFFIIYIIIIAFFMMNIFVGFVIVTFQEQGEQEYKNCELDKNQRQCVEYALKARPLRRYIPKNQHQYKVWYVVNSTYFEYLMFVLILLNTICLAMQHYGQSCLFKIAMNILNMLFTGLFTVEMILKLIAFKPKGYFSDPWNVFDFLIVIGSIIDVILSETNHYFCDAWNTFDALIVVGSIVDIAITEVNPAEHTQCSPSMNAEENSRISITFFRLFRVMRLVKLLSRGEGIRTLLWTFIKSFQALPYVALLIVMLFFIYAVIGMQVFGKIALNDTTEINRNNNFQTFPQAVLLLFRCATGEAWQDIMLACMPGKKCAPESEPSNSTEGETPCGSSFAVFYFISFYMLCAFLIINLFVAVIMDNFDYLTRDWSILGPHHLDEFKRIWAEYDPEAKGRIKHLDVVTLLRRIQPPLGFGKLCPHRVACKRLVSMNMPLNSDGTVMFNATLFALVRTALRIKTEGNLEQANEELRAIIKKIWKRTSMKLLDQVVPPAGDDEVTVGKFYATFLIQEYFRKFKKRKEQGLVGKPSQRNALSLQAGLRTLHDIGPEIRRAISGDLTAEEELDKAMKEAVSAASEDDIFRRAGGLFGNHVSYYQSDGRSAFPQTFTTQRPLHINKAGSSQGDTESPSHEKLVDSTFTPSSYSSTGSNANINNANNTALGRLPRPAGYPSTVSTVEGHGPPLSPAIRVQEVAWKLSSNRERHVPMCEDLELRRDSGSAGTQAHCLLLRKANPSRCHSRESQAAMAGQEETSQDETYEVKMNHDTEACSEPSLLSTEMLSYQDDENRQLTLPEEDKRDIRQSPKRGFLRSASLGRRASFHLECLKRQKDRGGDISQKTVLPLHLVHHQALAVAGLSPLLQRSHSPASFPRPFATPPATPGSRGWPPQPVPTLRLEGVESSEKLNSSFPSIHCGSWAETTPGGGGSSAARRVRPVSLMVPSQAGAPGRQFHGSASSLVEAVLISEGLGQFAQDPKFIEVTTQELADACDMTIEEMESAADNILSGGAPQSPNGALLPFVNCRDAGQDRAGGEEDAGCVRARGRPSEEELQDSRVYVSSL", "test": "Inhibition of Cav1.2 (unknown origin)"}, "[32]": {"molecular_target": "T1, Cytochrome P450 3A4", "test": "Time dependent inhibition of human CYP3A4 at 10 to 50 uM", "assay_type": "ADME"}, "[33]": {"test": "Drug metabolism in bile duct cannulated rat assessed as CYP3A4-mediated oxidative metabolite formation", "assay_type": "ADME"}}, "note": "The source made the active and inactive calls. No cut-off for these calls is given here."}
{"smiles": "Cc1c([C@@H](O)CN2CCN(C[C@H](O)c3ccc4c(c3C)COC4=O)CC2)ccc2c1COC2=O", "note": "[MK-7145]", "values": [{"measurement": "Drug metabolism", "setting": "[1]", "result": "Metabolite_Detected"}, {"measurement": "fold change (FC)", "setting": "[2]", "result": 1.4}, {"measurement": "Activity", "setting": "[3]", "result": "Non-Toxic"}, {"measurement": "fold change (FC)", "setting": "[4]", "result": 2.1}, {"measurement": "Drug metabolism", "setting": "[5]", "result": "15 to 37", "unit": "%"}, {"measurement": "Drug metabolism", "setting": "[6]", "result": "15 to 37", "unit": "%"}, {"measurement": "Activity", "setting": "[7]", "result": "Dose-dependent effect"}, {"measurement": "fold change (FC)", "setting": "[8]", "result": 6.4}, {"measurement": "IC50", "setting": "[9]", "result": "> 50", "unit": "µM"}, {"measurement": "IC50", "setting": "[10]", "result": "> 50", "unit": "µM"}, {"measurement": "fold change (FC)", "setting": "[11]", "result": 1.7}, {"measurement": "Vd", "setting": "[12]", "result": 6.7, "unit": "L/kg"}, {"measurement": "inhibition", "setting": "[13]", "result": "inactive"}, {"measurement": "fold change (FC)", "setting": "[14]", "result": 6.2}, {"measurement": "half-life", "setting": "[15]", "result": 1.1, "unit": "h"}, {"measurement": "metabolised at 2 h, 1 µM", "setting": "[16]", "result": "< 1", "unit": "%"}, {"measurement": "bioavailability", "setting": "[17]", "result": 25, "unit": "%"}, {"measurement": "metabolised at 2 h, 1 µM", "setting": "[18]", "result": "15 to 37", "unit": "%"}, {"measurement": "metabolised at 2 h, 1 µM", "setting": "[19]", "result": "15 to 37", "unit": "%"}, {"measurement": "half-life", "setting": "[20]", "result": 1.7, "unit": "h"}, {"measurement": "clearance", "setting": "[21]", "result": 56, "unit": "mL/min/kg"}, {"measurement": "inhibition", "setting": "[22]", "result": "inactive"}, {"measurement": "IC50", "setting": "[23]", "result": 9.94, "unit": "µM"}, {"measurement": "fold change (FC)", "setting": "[24]", "result": 9}, {"measurement": "Drug excretion", "setting": "[25]", "result": "Metabolite_Detected"}, {"measurement": "bioavailability", "setting": "[26]", "result": 21, "unit": "%"}, {"measurement": "metabolised at 2 h, 1 µM", "setting": "[27]", "result": "< 1", "unit": "%"}, {"measurement": "clearance", "setting": "[28]", "result": 29, "unit": "mL/min/kg"}, {"measurement": "fold change (FC)", "setting": "[29]", "result": 1.8}, {"measurement": "IC50", "setting": "[30]", "result": 23, "unit": "µM"}, {"measurement": "IC50", "setting": "[31]", "result": "> 30", "unit": "µM"}, {"measurement": "TDI", "setting": "[32]", "result": "Not Active"}, {"measurement": "Drug metabolism", "setting": "[33]", "result": "Metabolite_Detected"}]}
